# Non-standard residues stand in square brackets, D forms with d. Nap = naphthalene (naphthaline) capping group; Lys(Me3) = C[N+](C)(C)CCCC[C@H](N)C(=O)O; Ada = adamantane cap
# Tests used:
# [1] = test system: C-LytA (C-terminal moiety of the pneumococcal cell-wall amidase LytA); test: Isothermal titration calorimetry; format: binding, Streptococcus pneumoniae; details: ITC; in words, as compared to Fmoc-K' itself
# How it was run: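 Recombinant C-LytA was expressed in E. coli BL21(DE3), induced with 0.3 mM IPTG at 16°C for 16–18 h, purified on Q Sepharose, eluted with 2% choline, and dialysed into PBS to remove choline. It was a dimer by gel filtration and ultracentrifugation. ITC was run in PBS at 16°C with ligand at pH 7.4, both solutions degassed by centrifugation. Ligand was titrated into the protein cell (0.4 μL, then 19 × 2 μL injections, 120 s apart, stirred at 1000 rpm). Ka came from a one- or two-site binding fit.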
# [2] = Transmission electron microscopy; format: physicochemical; details: TEM, PBS; for morphology after self-assembly: pH = 7.4, above CMC, samples prepared at 25°C, uranyl acetate stain
# How it was run: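 Samples were prepared in PBS at 25°C and applied to carbon-coated copper grids. Excess liquid was blotted with filter paper, and samples were negatively stained with uranyl acetate. Grids were dried overnight in a desiccator and imaged at 200 kV.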
# [3] = pH = 7.4, 1.25 mmol/L, 1.08 wt% (Figure 2 legend)
Substance,association constant (Ka) with C-LytA compared to Fmoc-K' [1],"average diameter of nanoparticles ([2]; pH = 7.4, 1.09 wt%)",morphology after self-assembly [2],"length of nanofibers [2, 3]","width of nanofibers [2, 3]"
AdaGFFYKKK'-NH2 (Ada-GFFYKK[Lys(Me3)]-NH2) [Compound 1],far higher association constant,around 153 nm,nanoparticle morphology,,
NapGFFYKKK'-NH2 (Nap-GFFYKK[Lys(Me3)]-NH2) [Compound 2],far higher association constant,,uniform nanofibers,several microns,around 75 nm

# — article PMC4197414 (Scientific Reports, 2014)
